ChEMBL document CHEMBL3861972, “Actinomadurol, an Antibacterial Norditerpenoid from a Rare Actinomycete, Actinomadura sp. KC 191” (J Nat Prod, 2016)
Values after ≈ are worked out from the molar mass of the structure shown.

Legend:
Proteus hauseri = assay: Antibacterial activity against Proteus hauseri NBRC 3851 after 24 hrs by serial two fold dilution method; type: functional; conditions: NBRC 3851, 24 h
Method in brief: (§1)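 Broth microdilution MIC. Bacteria grown overnight in LB broth at 37 °C, harvested by centrifugation and washed twice in sterile distilled water. Compound DMSO stocks were diluted in Standard method broth to give serial 2-fold dilutions from 100 to […] μg/mL. About 10^5 cfu/mL of test bacteria were added per well, and plates were incubated 24 h at 37 °C.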

Aspergillus fumigatus = assay: Antifungal activity against Aspergillus fumigatus; type: functional
Staphylococcus aureus = assay: Antibacterial activity against Staphylococcus aureus ATCC 6538p after 24 hrs by serial two fold dilution method; type: functional; method in brief: as §1
Kocuria rhizophila = assay: Antibacterial activity against Kocuria rhizophila NBRC 12708 after 24 hrs by serial two fold dilution method; type: functional; conditions: NBRC 12708, 24 h; method in brief: as §1
[1] = Growth inhibition of human MDA-MB-231 cells; type: functional, cell-based
[2] = Growth inhibition of human HCT116 cells; type: functional, cell-based; conditions: HCT-116
[3] = Growth inhibition of human A549 cells; type: functional, cell-based
[4] = Growth inhibition of human K562 cells; type: functional, cell-based
Candida albicans = assay: Antifungal activity against Candida albicans; type: functional
[5] = Growth inhibition of human SKHEP1 cells; type: functional, cell-based; conditions: SK-HEP1
Escherichia coli = assay: Antibacterial activity against Escherichia coli ATCC 25922 after 24 hrs by serial two fold dilution method; type: functional; conditions: ATCC 25922, 24 h; method in brief: as §1
[6] = Antibacterial activity against Salmonella enterica ATCC 14028 after 24 hrs by serial two fold dilution method; type: functional; conditions: ATCC 14028, 24 h; method in brief: as §1
Bacillus spizizenii = assay: Antibacterial activity against Bacillus subtilis ATCC 6633 after 24 hrs by serial two fold dilution method; type: functional; conditions: ATCC 6633, 24 h; method in brief: as §1
[7] = Antifungal activity against Trichophyton rubrum; type: functional
[8] = Antifungal activity against Trichophyton mentagrophytes; type: functional
[9] = Growth inhibition of human SNU638 cells; type: functional, cell-based; conditions: SNU-638

MIC (Proteus hauseri) | MIC (Aspergillus fumigatus) | MIC (Staphylococcus aureus) | MIC (Kocuria rhizophila) | MIC (Candida albicans) | MIC (Escherichia coli) | MIC [6] | MIC (Bacillus spizizenii) | MIC [7] | MIC [8] | SMILES | IC50 [1] | IC50 [2] | IC50 [3] | IC50 [4] | IC50 [5] | IC50 [9]
> 100 µg/mL | > 100 µg/mL | > 100 µg/mL | > 100 µg/mL | > 100 µg/mL | > 100 µg/mL | > 100 µg/mL | > 100 µg/mL | > 100 µg/mL | > 100 µg/mL | C=C[C@]1(C)CCC2=C(C1)C(=O)C[C@H]1C(CO)=CC(=O)[C@@H](O)[C@]21C | > 100 µg/mL | > 100 µg/mL | > 100 µg/mL | > 100 µg/mL | > 100 µg/mL | > 100 µg/mL
0.78 µg/mL (≈ 2.45 µM) | > 100 µg/mL | 0.78 µg/mL (≈ 2.45 µM) | 0.39 µg/mL (≈ 1.22 µM) | > 100 µg/mL | > 100 µg/mL | 3.12 µg/mL (≈ 9.8 µM) | 1.56 µg/mL (≈ 4.9 µM) | > 100 µg/mL | > 100 µg/mL | C=C[C@]1(C)CCC2=C(C1)[C@H](O)C[C@H]1C(CO)=CC(=O)[C@@H](O)[C@]21C | > 100 µg/mL | > 100 µg/mL | > 100 µg/mL | > 100 µg/mL | > 100 µg/mL | > 100 µg/mL

SMILES | MIC (Proteus hauseri) | MIC (Aspergillus fumigatus) | MIC (Staphylococcus aureus) | MIC (Kocuria rhizophila) | MIC (Candida albicans) | MIC (Escherichia coli) | MIC [6] | MIC (Bacillus spizizenii) | MIC [7] | MIC [8] | IC50 [1] | IC50 [2] | IC50 [3] | IC50 [4] | IC50 [5] | IC50 [9]
CC1(C)S[C@@H]2[C@H](NC(=O)[C@H](N)c3ccccc3)C(=O)N2[C@H]1C(=O)O [AMPICILLIN] | 1.56 µg/mL (≈ 4.46 µM) | – | 3.12 µg/mL (≈ 8.93 µM) | 0.79 µg/mL (≈ 2.26 µM) | – | 6.25 µg/mL (≈ 17.9 µM) | 3.12 µg/mL (≈ 8.93 µM) | 1.56 µg/mL (≈ 4.46 µM) | – | – | – | – | – | – | – | –
